Series [1] can be described thus: Inhibition of VLA-4 in rat serum binding to VCAM-1 in human Jurkat TM cells after 30 mins by fibronectin mediated cell adhesion assay. The format is cell-based. Particulars: 0.5 h. In short, it runs like this:
(§1)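 Cells were preincubated 30 min on wet ice with anti-α5 (5 µg/ml) and a compound dose–response, then allowed to bind 35 min at 37 °C, 5% CO2 to human plasma fibronectin-coated wells. Wells were washed 3× and read by fluorescence to give IC50.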

Series [2] is described as follows: AUC in iv dosed Sprague-Dawley rat. The format is ADME, organism-based. Particulars: plasma.
The nature of series [3]: Inhibition of VLA-4 in mouse serum binding to VCAM-1 in human Jurkat TM cells after 30 mins by fibronectin mediated cell adhesion assay. The format is cell-based. To be noted: 0.5 h.
Series [4] concerns Mus musculus. In words: Inhibition of Eos influx in Black/6 mouse acute pulmonary cellular influx model at 10 mg/kg, po bid administered 1hr prior and 12 hrs post ova/alum challenge on day 28 and 29 relative to alpha4 antibody PS/2. The format is functional. In short, it runs like this:
(§2)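 Female Black/6 mice were sensitized i.p. with ova/alum on day 1, boosted on day 14, and challenged with aerosolized ova on days 28 and 29. Compound was given by oral gavage (5 ml/kg) twice daily on days 28–29, 1 h before and 12 h after challenge. BAL was collected on day 30, 48 h after the first challenge. Eosinophil influx was reported as % inhibition against vehicle or against PS/2 (anti-α4, 10 mg/kg iv, 2 h before first challenge).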

The subject of series [5] is Mus musculus. The experiment in a line: Inhibition of Eos influx in Black/6 mouse acute pulmonary cellular influx model at 3 mg/kg, po bid administered 1hr prior and 12 hrs post ova/alum challenge on day 28 and 29 relative to PS/2. The format is functional. In short, it runs like this: as §2
Series [6] can be described thus: Inhibition of VLA-4 in human serum binding to VCAM-1 in human Jurkat TM cells after 30 mins by fibronectin mediated cell adhesion assay. The format is cell-based. Particulars: 0.5 h. In short, it runs like this: as §1
Series [7] can be described thus: Inhibition of VLA-4 (unknown origin) binding to VCAM-1 in human Jurkat TM cells after 30 mins by fibronectin mediated cell adhesion assay. The format is cell-based. In short, it runs like this: (§3)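 Calcein-labelled Jurkat TM cells (10^5/well) in Hepes 20 mM, NaCl 140 mM, CaCl2 1 mM, MgCl2 1 mM, 0.3% BSA with activating anti-α4 TS2/16. Cells were preincubated 30 min on wet ice with anti-α5 (5 µg/ml) and a compound dose–response, then bound 35 min at 37 °C, 5% CO2 to human plasma fibronectin-coated wells. Wells were washed 3× and read by fluorescence to give IC50.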

The nature of series [8]: Oral bioavailability in Sprague-Dawley rat. The format is ADME, organism-based. To be noted: in vivo.
Series [9] can be described thus: Inhibition of VLA-4 binding to VCAM-1 in human Jurkat TM cells after 30 mins by fibronectin mediated cell adhesion assay using BSA. The format is cell-based. The gist of the method:
as §3

Series [10] in a line: AUC in po dosed Sprague-Dawley rat. The format is ADME, organism-based. Particulars: plasma.
Series [11] relates to Mus musculus. The experiment in a line: Inhibition of Eos influx in Black/6 mouse acute pulmonary cellular influx model at 10 mg/kg, po bid administered 1hr prior and 12 hrs post ova/alum challenge on day 28 and 29 relative to vehicle-treated control. The format is functional. The gist of the method:
as §2

A short description of series [12]: Plasma concentration in po dosed Sprague-Dawley rat after 12 hrs. The format is ADME, organism-based.
The subject of series [13] is Mus musculus. The experiment in a line: Inhibition of Eos influx in Black/6 mouse acute pulmonary cellular influx model at 3 mg/kg, po bid administered 1hr prior and 12 hrs post ova/alum challenge on day 28 and 29 relative to vehicle-treated control. The format is functional. The gist of the method: as §2
Series [14] has as its system Cavia porcellus. The experiment in a line: Antiinflammatory activity in guinea pig at 30 to 300 mg/kg, po bid for 12 days. The format is functional, organism-based. In short, it runs like this: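 Guinea pig EAE: animals were immunized, and only those with established disease (clinical score >0) were randomized at 16–18 days post-immunization. Oral dosing was bid for 12 days at 30 or 300 mg/kg. Natalizumab was given every other day as comparator. The read-out was clinical score over the treatment period.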

Series [15] relates to Rattus norvegicus. The experiment in a line: Antiarthritic activity in Lewis rat collagen induced arthritis model assessed as bone resorbtion at 3 to 30 mg/kg, po bid for 21 days. The format is functional, organism-based. In short, it runs like this: (§4)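 Female Lewis rats developing type II collagen arthritis were dosed prophylactically by oral gavage, bid, at 3, 10 or 30 mg/kg for 21 days. A separate arm received methotrexate 0.05 mg/kg po qd, alone or combined. Read-outs were ankle caliper measurements as AUC, terminal hind paw weights, body weight and ankle/knee histology. Only animals with definite clinical and histopathologic disease were analysed.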

Series [16] has as its target Integrin alpha-V/beta-1 (Homo sapiens, UniProt P05556+P06756). In words: Inhibition of integrin alphaVbeta1 (unknown origin) binding to mouse OPN-HIS after 30 mins by fibronectin mediated cell adhesion assay. The format is protein-complex assay.
Series [17] relates to Rattus norvegicus. In words: Antirheumatic activity in Lewis rat collagen induced arthritis model assessed as ankle histology at 3 to 30 mg/kg, po bid for 21 days. The format is functional, organism-based. The gist of the method:
as §4

Series [18] deals with Integrin alpha-5/beta-1 (Homo sapiens, UniProt P05556+P08648). The experiment in a line: Inhibition of integrin alpha5beta1 (unknown origin) binding to fibronectin in human THP1 cells after 30 mins by fibronectin mediated cell adhesion assay.
Sequence of Integrin alpha-5/beta-1 (P05556 21-798 limits assumed): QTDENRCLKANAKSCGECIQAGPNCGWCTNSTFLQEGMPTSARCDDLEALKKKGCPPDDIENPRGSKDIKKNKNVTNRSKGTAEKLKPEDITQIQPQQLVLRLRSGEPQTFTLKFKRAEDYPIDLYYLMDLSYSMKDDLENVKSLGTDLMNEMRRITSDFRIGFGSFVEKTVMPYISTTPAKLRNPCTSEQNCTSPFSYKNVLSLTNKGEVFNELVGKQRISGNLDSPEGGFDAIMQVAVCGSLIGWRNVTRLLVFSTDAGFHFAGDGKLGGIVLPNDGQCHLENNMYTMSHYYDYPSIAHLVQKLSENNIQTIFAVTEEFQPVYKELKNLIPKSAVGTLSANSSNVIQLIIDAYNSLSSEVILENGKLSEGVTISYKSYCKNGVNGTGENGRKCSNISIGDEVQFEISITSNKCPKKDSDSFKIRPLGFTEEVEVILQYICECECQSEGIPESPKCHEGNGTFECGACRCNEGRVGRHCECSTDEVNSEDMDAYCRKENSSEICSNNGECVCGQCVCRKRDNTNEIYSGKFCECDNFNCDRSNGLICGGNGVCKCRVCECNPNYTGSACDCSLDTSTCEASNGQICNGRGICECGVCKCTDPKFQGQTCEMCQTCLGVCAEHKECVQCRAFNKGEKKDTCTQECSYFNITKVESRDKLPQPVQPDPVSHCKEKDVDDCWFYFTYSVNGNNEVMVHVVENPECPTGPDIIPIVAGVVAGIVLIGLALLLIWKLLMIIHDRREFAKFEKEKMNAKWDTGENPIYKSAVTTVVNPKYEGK
Sequence of Integrin alpha-5/beta-1 (P08648 42-894 limits assumed): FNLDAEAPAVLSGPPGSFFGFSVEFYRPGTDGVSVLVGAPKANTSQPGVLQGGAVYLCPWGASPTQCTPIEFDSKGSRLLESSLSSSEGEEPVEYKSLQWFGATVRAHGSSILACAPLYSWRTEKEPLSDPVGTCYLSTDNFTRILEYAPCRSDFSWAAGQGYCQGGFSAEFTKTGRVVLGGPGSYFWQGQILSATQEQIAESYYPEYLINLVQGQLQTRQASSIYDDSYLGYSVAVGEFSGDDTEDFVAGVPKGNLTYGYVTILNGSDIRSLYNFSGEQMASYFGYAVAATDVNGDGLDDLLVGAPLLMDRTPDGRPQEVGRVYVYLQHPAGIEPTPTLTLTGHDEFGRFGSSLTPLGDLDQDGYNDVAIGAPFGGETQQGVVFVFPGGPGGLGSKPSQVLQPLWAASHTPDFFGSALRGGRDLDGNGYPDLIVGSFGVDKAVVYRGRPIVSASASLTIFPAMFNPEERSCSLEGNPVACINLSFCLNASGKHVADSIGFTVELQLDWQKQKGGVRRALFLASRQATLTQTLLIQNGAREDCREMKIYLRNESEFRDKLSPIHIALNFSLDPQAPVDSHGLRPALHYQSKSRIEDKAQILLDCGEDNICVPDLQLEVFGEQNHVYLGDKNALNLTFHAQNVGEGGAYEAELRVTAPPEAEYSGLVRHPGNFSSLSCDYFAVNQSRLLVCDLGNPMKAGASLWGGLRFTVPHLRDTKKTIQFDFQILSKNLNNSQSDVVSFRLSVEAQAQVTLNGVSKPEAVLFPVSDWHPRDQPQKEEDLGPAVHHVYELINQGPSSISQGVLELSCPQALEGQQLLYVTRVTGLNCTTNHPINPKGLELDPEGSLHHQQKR
Sequence of Integrin alpha-5/beta-1 (P08648 895-1049 limits assumed): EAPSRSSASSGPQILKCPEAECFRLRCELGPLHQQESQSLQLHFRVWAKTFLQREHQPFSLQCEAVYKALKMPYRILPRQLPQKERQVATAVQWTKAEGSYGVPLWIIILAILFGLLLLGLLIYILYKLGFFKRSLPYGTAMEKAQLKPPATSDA
Series [19] has as its system Mus musculus. The experiment in a line: Inhibition of Eos influx in Black/6 mouse acute pulmonary cellular influx model at 1 mg/kg, po bid administered 1hr prior and 12 hrs post ova/alum challenge on day 28 and 29 relative to vehicle-treated control. The format is functional. In short, it runs like this: (§5)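 Female Black/6 mice were sensitized i.p. with ova/alum on day 1, boosted on day 14 and challenged with aerosolized ova and alum on days 28 and 29. Dosing was oral gavage (5 ml/kg) twice daily on days 28–29, 1 h before and 12 h after challenge. Reference anti-α4 antibody PS/2 was given iv at 10 mg/kg, 2 h before the first challenge. Bronchoalveolar lavage eosinophils were counted on day 30 (48 h after the first challenge) as % inhibition.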

Series [20] concerns Rattus norvegicus. The experiment in a line: Antiarthritic activity in Lewis rat collagen induced arthritis model assessed as final paw weight at 10 to 30 mg/kg, po bid for 21 days. The format is functional, organism-based. The gist of the method:
as §4

Series [21] deals with Rattus norvegicus. The experiment in a line: Antiarthritic activity in Lewis rat collagen induced arthritis model assessed as AUC for ankle swelling at 10 to 30 mg/kg, po bid for 21 days. The format is functional, organism-based. The gist of the method:
as §4

Series [22] deals with Mus musculus. The experiment in a line: Inhibition of Eos influx in Black/6 mouse acute pulmonary cellular influx model at 1 mg/kg, po bid administered 1hr prior and 12 hrs post ova/alum challenge on day 28 and 29 relative to alpha4 antibody PS/2. The format is functional. In short, it runs like this: as §5
The subject of series [23] is Rattus norvegicus. In words: Antirheumatic activity in Lewis rat collagen induced arthritis model assessed as ankle histology at 0.05 mg/kg, po bid for 21 days. The format is functional, organism-based. Set-up: dose 0.05 mg/kg.
Series [24] deals with Integrin alpha-L/beta-2 (LFA-1) (Homo sapiens, UniProt P05107+P20701). The experiment in a line: Inhibition of integrin alphaLbeta2 (unknown origin) binding to ICAM in human 8866 cells after 30 mins by ICAM mediated cell adhesion assay.
Sequence of Integrin alpha-L/beta-2 (LFA-1) (P20701 whole entry): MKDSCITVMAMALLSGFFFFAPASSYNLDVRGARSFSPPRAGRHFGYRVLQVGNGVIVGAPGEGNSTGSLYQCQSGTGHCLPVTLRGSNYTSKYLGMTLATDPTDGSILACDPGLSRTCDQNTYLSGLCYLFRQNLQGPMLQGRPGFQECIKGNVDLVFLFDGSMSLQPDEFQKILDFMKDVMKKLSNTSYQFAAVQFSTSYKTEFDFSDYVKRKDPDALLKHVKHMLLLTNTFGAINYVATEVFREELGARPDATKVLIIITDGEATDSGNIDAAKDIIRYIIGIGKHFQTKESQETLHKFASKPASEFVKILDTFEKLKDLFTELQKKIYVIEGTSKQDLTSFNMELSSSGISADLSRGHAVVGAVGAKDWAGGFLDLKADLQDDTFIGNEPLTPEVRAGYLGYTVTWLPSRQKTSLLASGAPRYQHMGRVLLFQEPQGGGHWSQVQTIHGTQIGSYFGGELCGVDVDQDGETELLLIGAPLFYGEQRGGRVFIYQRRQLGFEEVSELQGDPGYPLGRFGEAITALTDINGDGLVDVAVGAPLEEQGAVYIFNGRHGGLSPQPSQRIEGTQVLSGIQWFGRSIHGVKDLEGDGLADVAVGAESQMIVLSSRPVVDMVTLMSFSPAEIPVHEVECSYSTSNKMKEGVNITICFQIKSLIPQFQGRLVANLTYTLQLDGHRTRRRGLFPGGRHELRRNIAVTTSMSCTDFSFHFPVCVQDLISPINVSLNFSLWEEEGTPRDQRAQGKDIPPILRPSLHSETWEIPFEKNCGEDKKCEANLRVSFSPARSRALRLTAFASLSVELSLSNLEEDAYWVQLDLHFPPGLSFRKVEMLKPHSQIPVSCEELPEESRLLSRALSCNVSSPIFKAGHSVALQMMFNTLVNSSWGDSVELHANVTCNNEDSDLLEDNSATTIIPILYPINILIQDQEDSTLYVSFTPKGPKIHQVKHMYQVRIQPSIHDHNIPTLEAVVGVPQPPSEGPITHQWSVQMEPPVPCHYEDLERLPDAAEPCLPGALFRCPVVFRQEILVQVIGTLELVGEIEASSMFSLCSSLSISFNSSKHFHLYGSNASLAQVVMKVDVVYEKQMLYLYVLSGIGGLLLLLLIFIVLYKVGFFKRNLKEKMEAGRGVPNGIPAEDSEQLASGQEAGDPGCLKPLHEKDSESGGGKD
Sequence of Integrin alpha-L/beta-2 (LFA-1) (P05107 whole entry): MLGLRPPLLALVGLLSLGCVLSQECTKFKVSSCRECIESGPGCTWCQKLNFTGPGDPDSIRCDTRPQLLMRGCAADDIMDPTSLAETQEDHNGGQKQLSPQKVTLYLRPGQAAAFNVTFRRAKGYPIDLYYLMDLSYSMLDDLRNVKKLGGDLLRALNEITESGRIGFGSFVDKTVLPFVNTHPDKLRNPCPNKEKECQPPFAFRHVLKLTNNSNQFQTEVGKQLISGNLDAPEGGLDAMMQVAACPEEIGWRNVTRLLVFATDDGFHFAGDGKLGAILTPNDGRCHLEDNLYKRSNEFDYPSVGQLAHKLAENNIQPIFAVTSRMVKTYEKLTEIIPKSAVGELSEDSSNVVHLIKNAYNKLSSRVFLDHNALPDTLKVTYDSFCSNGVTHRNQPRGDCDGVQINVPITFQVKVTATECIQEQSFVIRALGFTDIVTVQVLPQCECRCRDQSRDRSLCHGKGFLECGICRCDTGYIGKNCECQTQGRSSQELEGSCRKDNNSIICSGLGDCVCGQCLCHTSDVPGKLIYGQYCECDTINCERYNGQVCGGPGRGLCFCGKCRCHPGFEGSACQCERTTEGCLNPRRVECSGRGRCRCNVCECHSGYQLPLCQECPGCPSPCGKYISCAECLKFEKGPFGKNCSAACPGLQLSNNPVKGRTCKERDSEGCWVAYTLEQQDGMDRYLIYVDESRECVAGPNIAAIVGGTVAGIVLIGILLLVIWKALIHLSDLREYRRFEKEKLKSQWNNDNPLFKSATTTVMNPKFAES
The subject of series [25] is Rattus norvegicus. In words: Antiarthritic activity in Lewis rat collagen induced arthritis model assessed as cartilage destruction at 3 to 30 mg/kg, po bid for 21 days. The format is functional, organism-based. The gist of the method:
as §4

The subject of series [26] is Rattus norvegicus. The experiment in a line: Antiarthritic activity in Lewis rat collagen induced arthritis model at 3 to 30 mg/kg, po bid for 21 days. The format is functional, organism-based. In short, it runs like this: as §4
Series [27] has as its system Rattus norvegicus. The experiment in a line: Antiarthritic activity in Lewis rat collagen induced arthritis model assessed as inhibition of AUC for ankle swelling at 3 mg/kg, po bid for 21 days. The format is functional. Particulars: 504 h, read-out: INH. In short, it runs like this:
as §4

The subject of series [28] is Rattus norvegicus. The experiment in a line: Antiarthritic activity in Lewis rat collagen induced arthritis model assessed as final paw weight at 3 mg/kg, po bid for 21 days. The format is functional, organism-based. More on the design: dose 3 mg/kg. In short, it runs like this: as §4

Molecules are shown by their SMILES. Active and inactive are the calls of the source. The calls are words filed in the database; no cut-off is given here. Where only a bound is given, the exact number is not on record here.

Sequence of Integrin alpha-V/beta-1 (P05556 21-798 limits assumed): as the sequence (P05556 21-798 limits assumed) above
Sequence of Integrin alpha-V/beta-1 (P06756 31-889 limits assumed): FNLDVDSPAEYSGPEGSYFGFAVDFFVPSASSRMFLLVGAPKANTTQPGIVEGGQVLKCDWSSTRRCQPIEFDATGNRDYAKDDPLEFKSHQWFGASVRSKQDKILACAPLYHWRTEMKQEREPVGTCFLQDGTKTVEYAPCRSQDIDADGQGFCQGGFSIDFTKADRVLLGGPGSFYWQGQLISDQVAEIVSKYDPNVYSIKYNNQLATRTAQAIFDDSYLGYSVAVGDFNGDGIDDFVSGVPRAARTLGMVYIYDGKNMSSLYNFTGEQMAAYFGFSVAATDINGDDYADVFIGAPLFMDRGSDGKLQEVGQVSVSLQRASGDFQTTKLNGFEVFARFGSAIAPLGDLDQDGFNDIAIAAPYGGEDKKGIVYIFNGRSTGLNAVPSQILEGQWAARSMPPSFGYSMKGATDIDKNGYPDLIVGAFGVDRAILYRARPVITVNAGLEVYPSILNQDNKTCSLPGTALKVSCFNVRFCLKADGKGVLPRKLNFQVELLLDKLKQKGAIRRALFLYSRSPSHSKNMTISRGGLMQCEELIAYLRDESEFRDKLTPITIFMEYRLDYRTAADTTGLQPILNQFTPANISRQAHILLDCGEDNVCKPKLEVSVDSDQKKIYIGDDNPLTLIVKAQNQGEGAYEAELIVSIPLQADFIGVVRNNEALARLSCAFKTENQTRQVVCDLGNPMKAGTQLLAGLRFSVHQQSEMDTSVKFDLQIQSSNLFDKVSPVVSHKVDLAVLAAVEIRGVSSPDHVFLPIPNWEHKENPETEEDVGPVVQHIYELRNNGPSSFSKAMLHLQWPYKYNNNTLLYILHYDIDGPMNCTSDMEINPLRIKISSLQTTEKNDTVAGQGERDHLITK
Sequence of Integrin alpha-V/beta-1 (P06756 891-1048 limits assumed): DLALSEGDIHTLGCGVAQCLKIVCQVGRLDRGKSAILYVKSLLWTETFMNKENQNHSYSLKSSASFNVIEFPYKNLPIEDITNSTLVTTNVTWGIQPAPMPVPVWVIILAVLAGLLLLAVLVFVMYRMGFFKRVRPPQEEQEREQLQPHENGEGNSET

On to `CCN(CC)c1ncc(N(C)S(=O)(=O)c2ccc(F)cc2)c(N[C@@H](Cc2ccc(OC(=O)N(C)C)cc2)C(=O)O)n1`, for which the IC50 in series [1] turned out to be 280 nM; in [3], 6 nM; in series [6] it was 45 nM; in [7] it was 2 nM; in [9], 2 nM. Further, the results for the AUC in series [2] and in series [10] were 27000 ng·h/mL and 20000 ng·h/mL, respectively. For the same molecule, the figures for the inhibition in vivo at 10 mg/kg in [4] and in [11] were 80% and 45%, respectively. For the same molecule, the inhibition in vivo at 3 mg/kg in [5] came to 5%; in series [13], 3%. In [8], this molecule had a bioavailability of 74%. In series [12], this molecule had a concentration at 12 h of 120 ng/mL.

Take `C#CCN(c1cnc(N(CC)CC)nc1N[C@@H](Cc1ccc(OC(=O)N2CCCC2)cc1)C(=O)O)S(=O)(=O)c1ccc(F)cc1`: the IC50 was 1900 nM in [1]; 36 nM in series [3]; 500 nM in [16]; above 30000 nM in series [18]; 4600 nM in series [6]; 8 nM in [7]. Further, the concentration for half-maximal inhibition (IC50) was 9 nM in series [9] and above 30000 nM in [24]. The AUC in series [2] stood at 156000 ng·h/mL; in series [10], 88000 ng·h/mL. Further, the result in series [14], in series [15], in series [17], in series [20], in [21] and in series [23] was Active. The result in series [25], in series [26] and in series [28] was Active. For the same molecule, the figures for the inhibition in vivo at 3 mg/kg in series [5], in series [27] and in series [13] were 74%, 15% and 41%, respectively. For the same molecule, the inhibition in vivo at 1 mg/kg in series [19] and in series [22] was 0% each time. Moreover, the bioavailability in series [8] stood at 56%. For the same molecule, the concentration at 12 h in [12] is 1310 ng/mL.

Usually IC50 stands for the concentration that gives 50% inhibition. By AUC is commonly meant the area under the concentration-time curve, a measure of exposure. What is called bioavailability is dose-corrected exposure relative to a reference, in per cent. A higher bioavailability goes with much systemic uptake.

(Values after ChEMBL document CHEMBL2380222, “Arylsulfonamide pyrimidines as VLA-4 antagonists” (Bioorg Med Chem Lett, 2013).)
